Compound activity from PubChem BioAssay.
This is a sample that favours compounds with a hit; in the whole collection about 2% have one here.
MC4R antagonist = blocks human MC4R cAMP signaling; P32245; MC4R-expressing cells, MTII-stimulated cAMP, LANCE TR-FRET; inhibition, % at 6.5 µM; 360,000 tested, 0.48% active; AID 540295;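 active means inhibition above its plate's cutoff, the mean of tested wells on that plate plus 3 SD, cut at about 29% in these data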;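 further: 0% = Melanotan II alone and 100% = Melanotan II plus saturating MCL0020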
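Material – human MC4R-expressing U2OS cells · Repeats – no replicates · Detection – TR-FRET with Eu-cAMP and labeled anti-cAMP, 671 nm · Times – compound 30 min, challenge 1 h, detection 1 h · Compound – single nominal compound dose of 6.5 µM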
UPR CHOP act = activators of apoptotic arm of unfolded protein response (CHOP); activation, % at 10 µM; CHO-CHOP luciferase reporter, UPR activation, luminescence; percent of tunicamycin response over DMSO baseline; 330,000 tested, 0.34% active;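 active means at 10 µM dose, activation of 40% or more, normalized to positive control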;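 further: 100% = tunicamycin at 10 µg/mL and 0% = DMSO alone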
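Assay system: CHO cells with stable CHOP pathway luciferase reporter; Buffer or medium: F12 plus 10% serum; Times: 16-18 h cell attachment, then 6 h compound exposure, 37 °C; Signal: luciferase luminescence; Read-out basis: percent activation relative to tunicamycin control; Control set: tunicamycin high control, DMSO low control.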
XBP1 UPR activ = activators of adaptive arm of unfolded protein response (XBP1). CHO-XBP1 luciferase reporter, IRE1-XBP1 UPR activation, luminescence; percent of tunicamycin response, DMSO as zero. activation, % at 20 µM. 330,000 tested, 0.33% active. AID 463104;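 active means versus positive control, 20 µM dose yields 30% or more activation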;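 further: 100% = tunicamycin at 10 µg/mL and 0% = DMSO only wells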
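Material: CHO-XBP1 cells stably carrying IRE1-XBP1-driven luciferase reporter | Medium: F12 with 10% serum | Compound dosing: 20 µM single concentration, DMSO 1% | Incubation: Overnight seeding at 37 °C, 6 h compound treatment at 37 °C | Detection: Steady-Glo luminescence read | Read-out basis: % activation of reporter signal versus tunicamycin and DMSO controls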
A1 inh = inhibitors of the anti-apoptotic protein A1, read as caspase activation. MEF A1-2A-BIM cells, Caspase-Glo 3/7 luminescence, 3 h; percent of clofoctol response, vehicle zero. caspase activation, % (test concentration not listed). 330,000 tested, 0.066% active. AID 2462;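 active means over half of replicate activation scores above 10%, or exactly half above 10 with the replicate mean above 10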
MC4R ag barr = agonists of human melanocortin 4 receptor (MC4R) beta-arrestin. AID 540308. P32245. activation, % at 8.9 µM. U2OS MC4R beta-arrestin complementation, luminescence; percent of melanotan II response, DMSO zero. 360,000 tested, 0.98% active;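 active means activation above a per-plate cutoff, the mean activation of sample wells on that plate plus 3 SD, cut at about 8% in these data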
MC4R barr ag = human MC4R beta-arrestin agonism confirmation; 2,400 tested, 31% active; activation, % at 8.9 µM; shares compounds with MC4R ag barr; AID 602192; U2OS MC4R beta-arrestin recruitment, luminescence; scaled DMSO 0%, Melanotan II 100%;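 active means mean activation across replicates above the hit cutoff set in the earlier primary screen, cut at about 8% in these data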
MOR DOR agonist = OPRM1-OPRD1 heterodimer agonism counter-screen. 2,400 tested, 5.8% active. shares compounds with MC4R ag barr. AID 602194. activation, % at 9.2 µM. U2OS PathHunter beta-arrestin, beta-gal luminescence; percent of deltorphin B response, DMSO zero;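 active means mean activation across replicates exceeds the hit threshold derived in the earlier primary screen, cut at about 18% in these data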;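 further: 100% = deltorphin B at 0.9 µM final and 0% = DMSO alone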
Target sequence (P35372 whole entry, looked up): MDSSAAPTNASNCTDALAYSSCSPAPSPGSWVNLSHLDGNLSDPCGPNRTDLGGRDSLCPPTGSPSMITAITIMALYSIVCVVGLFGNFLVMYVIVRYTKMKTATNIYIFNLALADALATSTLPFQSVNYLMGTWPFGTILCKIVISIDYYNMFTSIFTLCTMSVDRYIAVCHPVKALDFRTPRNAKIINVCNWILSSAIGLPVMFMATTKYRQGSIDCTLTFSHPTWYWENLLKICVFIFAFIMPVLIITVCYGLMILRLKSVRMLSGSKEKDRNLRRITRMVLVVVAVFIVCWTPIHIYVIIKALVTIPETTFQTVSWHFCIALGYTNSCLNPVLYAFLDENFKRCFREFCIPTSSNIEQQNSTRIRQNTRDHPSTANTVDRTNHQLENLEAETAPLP
Target sequence (P41143 whole entry, looked up): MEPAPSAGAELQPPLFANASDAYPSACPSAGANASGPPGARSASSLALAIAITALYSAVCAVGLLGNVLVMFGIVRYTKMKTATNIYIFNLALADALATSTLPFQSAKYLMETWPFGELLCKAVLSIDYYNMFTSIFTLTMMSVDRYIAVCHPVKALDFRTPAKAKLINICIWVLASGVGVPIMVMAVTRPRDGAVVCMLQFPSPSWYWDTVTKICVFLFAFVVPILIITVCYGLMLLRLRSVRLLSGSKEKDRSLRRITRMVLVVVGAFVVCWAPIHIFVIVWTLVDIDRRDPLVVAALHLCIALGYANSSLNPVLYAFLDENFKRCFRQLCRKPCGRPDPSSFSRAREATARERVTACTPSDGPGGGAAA
* marks the source's active call; other numbers are inactive results; . = not tested or not shown; ! = not confirmed by another sample.

SMILES	MC4R antagonist	UPR CHOP act	XBP1 UPR activ	A1 inh	MC4R ag barr	MC4R barr ag	MOR DOR agonist
Cc1nc(NC(=O)CSc2nc3cccnc3n2C2CCCCC2)sc1C	-3.2	15.3	18.8	-0.2	9.6*	-2.4	6.8
O=C(CCCOC(=O)c1ccc(O)cc1O)c1ccc(Br)cc1	5.5	3.9	5.2	.	10.5*	8.7*	6.6
C[C@H](C[C@H](O)[C@H]1OC1(C)C)C1=C2C[C@H](O)C3[C@@]4(C)CCC(=O)C(C)(C)C4CC[C@]3(C)[C@@]2(C)CC1 (some centres undefined)	7.5	2.2	1.8	-0.9	7.8	.	.
CC(C)c1ccc(C(=O)N2CCCC(c3cc(C(=O)Nc4ccc5c(c4)OCO5)no3)C2)cc1 (centres undefined)	3.1	.	.	.	0.5	.	.
O=C(CN1c2ccccc2Sc2ccccc21)NNC(=O)Nc1ccc(Cl)c(Cl)c1	5.4	1.4	-2.9	-0.3	23.3*	6.2	1.3
Cc1ccc(S(=O)(=O)N2CCCCC2)cc1NCC(=O)Nc1ccc(Br)cc1F	9.2	.	.	.	4.8	.	.
CCc1nnc(NC(=O)CSc2ncnc3c2oc2ccccc23)s1	5.3	-0.8	2.6	-0.5	-1.2	.	.
CC(=O)c1cccc(NC(=O)c2ccccc2OCc2ccc(F)cc2)c1	-10.3	2.4	4.1	0.6	13.7*	-1.4	3.7
O=C(CSc1nc(-c2ccc(F)cc2)cc(C(F)(F)F)n1)Nc1ccc2c(c1)OCO2	1.7	1.1	-0.5	-0.2	16.7*	-0.2	4.3
O=c1oc(-c2ccccc2)cc2ccccc12	-0.7	.	.	.	0.8	.	.
Cc1cc(OCC(=O)OCC(=O)N2CCCc3ccccc32)ccc1Cl	-1.2	.	.	.	0.3	.	.
Nc1ccc(C(=O)OCCc2ccccc2)cc1	-4.4	-0.7	-2.4	-4.3	-1.9	.	.
COc1cc(NS(=O)(=O)c2ccc(NC(=S)NC(=O)c3sc4ccccc4c3Cl)cc2)ncn1	-1.3	.	.	0.6	14.7*	18.9*	1.0
COc1cccc(C(O)c2ncc(-c3cccc(C(F)(F)F)c3)[nH]2)c1 (centres undefined)	-13.6	.	.	.	-2.3	.	.
OC[C@@H]1CN(Cc2ccc3c(c2)OCO3)C[C@H](n2cnc3c(NCc4ccncc4)ncnc32)O1	7.3	.	.	.	-0.1	.	.
CSc1ccc(CN2CCC(C)(Oc3ccc(C(C)=O)cc3)C2)cc1 (centres undefined)	3.8	.	.	.	-3.4	.	.
NC(c1csc(Nc2cc(Oc3ccccc3)ncn2)n1)C1CCCCC1 (centres undefined)	-2.6	.	.	.	10.4*	27.6*	19.7*
COc1ccc(CCn2c(=N)c(C(=O)NCc3ccco3)cc3c(=O)n4ccccc4nc32)cc1OC	9.6	.	.	.	-1.1	.	.
O=C(CNc1ccc2c(c1)OCO2)N/N=C\c1cn(Cc2ccccc2)c2ccccc12	12.8	4.2	-0.1	-0.2	1.7	.	.
COc1cc(NC(=O)COc2ccccc2[N+](=O)[O-])ccc1NC(=O)c1cccs1	-4.3	.	.	.	38.4*	18.1*	10.1
CCOC(=O)c1oc2ccccc2c1NC(=O)COc1ccc(F)cc1	-5.6	-0.8	3.7	0.1	36.9*	25.1*	21.5*
Nc1ncnn1Cc1ccccc1	-6.9	.	.	.	-1.2	.	.
COc1cccc(N2CCN(C(=O)CCCCCn3c(=S)[nH]c4cc5c(cc4c3=O)OCO5)CC2)c1	-1.6	7.2	10.4	1.5	34.6*	13.6*	21.4*
COc1ccc(NC(=O)CN(C)C(=O)/C=C/c2ccc(OCc3ccccc3)cc2)cc1	-0.6	0.8	7.6	-0.1	19.0*	8.2	12.2
COc1ccc(C(C)=O)cc1COC(=O)c1cc2ccccc2cc1O	-16.0	-0.8	4.2	0.3	10.8*	-0.6	5.5
SMILES	MC4R antagonist	UPR CHOP act	XBP1 UPR activ	A1 inh	MC4R ag barr	MC4R barr ag	MOR DOR agonist
OC(c1cccnc1)c1nc(-c2cccc(F)c2)cs1 (centres undefined)	12.1	.	.	.	0.4	.	.
O=C(COC(=O)c1ccccc1O)Nc1cccc2ccccc12	-1.9	1.0	-0.7	0.1	12.5*	0.6	2.2
CC(C)c1ccc(NC(=O)COC(=O)/C=C/c2cccc(Br)c2)cc1	-1.7	-0.4	1.8	-0.1	11.3*	4.8	2.7
CC(=O)c1ccc(NC(=O)COC(=O)c2ccccc2Nc2ccccc2)cc1	4.0	-0.6	-1.8	0.9	10.1*	3.6	5.8
O=C(O)C1C2CCC(C2)C1C(=O)Nc1ccccc1 (centres undefined)	8.8	-1.4	0.0	-2.7	-1.0	.	.
COCCNC(=O)C(c1cccnc1)N(Cc1ccccc1)C(=O)Cn1nnc2ccccc21 (centres undefined)	10.8	3.0	2.5	-2.3	-1.3	.	.
O=C(COC(=O)c1ccccc1Nc1ccccc1)Nc1ccccc1	4.3	-0.7	-0.1	0.1	15.5*	3.0	8.5
CCOCc1c(C(=O)OCC(=O)NCc2ccc(F)cc2)oc2ccccc12	5.5	-0.9	-2.7	.	13.9*	1.9	3.3
Cc1ccc(C(C)C)c(OCCNCCc2ccccc2)c1	-5.7	1.2	-0.2	0.1	9.9*	8.1	9.6
O=C(Cc1cccs1)Nc1ccc(-c2nnc(-c3ccco3)o2)cc1	7.0	8.3	2.3	-1.3	11.1*	4.0	6.3
CN1CCN(Cc2nc3ccccc3c(=O)n2Cc2nc(-c3ccc4ccccc4c3)cs2)CC1	1.4	.	.	1.5	9.7*!	12.9*	12.4
CCOC(=O)c1sc(NC(=O)c2cccc(S(=O)(=O)N(CC)CC)c2)cc1C	17.6	0.8	10.5	0.2	11.7*	0.5	5.4
C=CCn1c(SCC(=O)NC(=O)NCc2ccco2)nc2sc(CC)cc2c1=O	-5.7	0.5	-2.3	1.1	11.6*	1.9	3.1
O=C1C2C(C(=O)N1/N=C/c1ccc([N+](=O)[O-])o1)C1C=CC2C12CC2 (centres undefined)	25.8	0.7	-0.5	-0.3	-2.5	.	.
O=C(N/C=N/OCc1ccc(Cl)cc1Cl)NOCc1c(Cl)cccc1Cl	-11.4	-0.8	-4.0	0.9	11.9*	8.1	3.3
O=C(NC(c1ccccc1)c1ccsc1)C1CCN(CCOc2ccc(Cl)cc2Cl)CC1 (centres undefined)	-0.7	.	.	.	54.1*	46.9*	8.6
Nc1ncc(-c2ccc(F)cc2)nc1N1CCN(CCO)CC1	3.5	.	.	.	-2.0	.	.
N#Cc1cn(-c2ccccc2)nc1-c1ccccc1	0.5	2.0	5.2	0.4	11.5*	-1.4	8.6
